Assay outcomes: PubChem, several laboratories
In the library only some 2.6% were active in any assay of this set; here they are far more common.
VLA-4 inh: inhibition in human VLA-4 binding assay, primary screen, VLA-4 allosteric modulator project, MLPCN library, flow cytometry, VLA-4 expressing cells; Integrin alpha-4 (Homo sapiens), P13612; ligand binding flow cytometry; inhibition, % (about 7 µM as worked out from the volumes in the protocol); 330,000 compounds, 0.2% hits; in the data active = inhibition above about 50%
Target sequence (P13612 whole entry, looked up): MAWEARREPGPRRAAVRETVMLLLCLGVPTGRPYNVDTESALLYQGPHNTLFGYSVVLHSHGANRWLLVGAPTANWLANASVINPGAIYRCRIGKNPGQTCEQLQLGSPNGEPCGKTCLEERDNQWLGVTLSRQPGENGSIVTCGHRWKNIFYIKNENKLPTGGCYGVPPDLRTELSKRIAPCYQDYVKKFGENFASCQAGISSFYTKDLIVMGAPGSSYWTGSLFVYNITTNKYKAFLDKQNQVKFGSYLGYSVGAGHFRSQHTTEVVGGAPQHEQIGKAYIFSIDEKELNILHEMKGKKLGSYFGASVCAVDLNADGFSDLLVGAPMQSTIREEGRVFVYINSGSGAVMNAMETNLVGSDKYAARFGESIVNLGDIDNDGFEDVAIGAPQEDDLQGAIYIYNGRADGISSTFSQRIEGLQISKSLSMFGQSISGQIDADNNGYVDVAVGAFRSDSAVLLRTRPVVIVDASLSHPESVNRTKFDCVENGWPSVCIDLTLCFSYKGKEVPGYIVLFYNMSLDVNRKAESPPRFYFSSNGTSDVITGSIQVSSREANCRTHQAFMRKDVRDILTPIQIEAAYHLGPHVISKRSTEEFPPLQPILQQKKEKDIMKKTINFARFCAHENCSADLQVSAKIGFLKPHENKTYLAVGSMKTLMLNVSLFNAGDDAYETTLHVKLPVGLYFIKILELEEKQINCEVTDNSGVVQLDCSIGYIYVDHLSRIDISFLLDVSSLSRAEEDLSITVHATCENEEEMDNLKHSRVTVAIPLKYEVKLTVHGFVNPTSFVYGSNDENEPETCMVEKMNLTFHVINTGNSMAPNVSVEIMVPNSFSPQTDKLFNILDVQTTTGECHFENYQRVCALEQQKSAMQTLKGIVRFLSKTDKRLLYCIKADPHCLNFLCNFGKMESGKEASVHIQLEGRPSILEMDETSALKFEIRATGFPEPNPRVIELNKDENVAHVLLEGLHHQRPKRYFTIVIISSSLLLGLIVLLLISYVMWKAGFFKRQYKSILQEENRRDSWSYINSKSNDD
TAAR1 antagonist: human TAAR1 antagonists, primary screen, Fluo-8 calcium fluorescence, CHO RD-HGA16 cells. Trace amine-associated receptor 1 (Homo sapiens), Q96RJ0. antagonist. inhibition, % at 3 µM. 360,000 compounds, 1.5% hits. AID 624466, 2012;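 active = inhibition above a per-plate cutoff, the mean inhibition of test compounds on that plate plus 3 SD, cut at about 49% in these data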;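 note: 0% = DMSO plus EC80 beta-PEA response and 100% = DMSO alone without agonist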
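test system = CHO RD-HGA16 cells bearing hTAAR1 | replication = singlicate | controls = DMSO-only wells and EC80 β-PEA-stimulated wells | reagent = EC80 β-phenethylamine stimulus | read-out basis = percent inhibition of PEA-evoked calcium signal, max/basal emission ratio | schedule = seeding 17-24 h prior, 75-min 37 °C, 30-min RT dye loading | signal = kinetic Fluo-8 calcium fluorescence measurement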
Rce1 inh: yeast Rce1p protease inhibitors, primary screen, biochemical, fluorescence, cell-free homogeneous. CAAX prenyl protease 2 (Saccharomyces cerevisiae (strain ATCC 204508 / S288c)), Q03530. yeast membranes, quenched prenylated peptide cleavage fluorescence. calls only. 290,000 compounds, 0.27% hits. AID 2563, 2010;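 active = fall in fluorescence gain of 50% or more versus controls, with final raw signal at or below 3038400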;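 note: plate controls were neutral control wells for no effect and wells lacking membranes for full effect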
Platelet DG rel: inhibitors of platelet dense granule secretion, primary screen, cell-based, MLPCN, human platelets. human platelet-rich plasma, SFLLRN dense granule ATP release, luminescence. inhibition, %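 (compounds screened at 7.5 µM in platelet-rich plasma)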. 300,000 compounds, 0.22% hits. AID 1663, 2009;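 active = mean replicate score, as percent of positive control, at or above 50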
TAAR1 agonist: human TAAR1 agonists, primary screen, Fluo-8 calcium fluorescence, CHO RD-HGA16 cells | 360,000 compounds, 0.99% hits | activation, % at 3 µM | vehicle wells 0%, saturating PEA agonist 100% | AID 624467, 2012 | Trace amine-associated receptor 1 (Homo sapiens), Q96RJ0;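 active = activation above the mean activation of all test compounds in the run plus 3 SD, cut at about 38% in these data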
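Test system: RD-HGA16 (CHO) cells co-expressing Gα16 and hTAAR1 / Benchmarks: DMSO vehicle as 0%, PEA at EC100 as 100% / Repeats: no replicates (n 1) / Measure: % activation from peak over basal fluorescence ratio, DMSO-to-PEA scaled / Timing: 17-24 h plating, Fluo-8 75 min 37 °C, 30 min RT / Technique: kinetic Fluo-8 calcium fluorescence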
Numbers without * were called inactive; i = inactive; ? = inconclusive; nt = not tested or not shown; + = active, no number.

SMILES	VLA-4 inh	TAAR1 antagonist	Rce1 inh	Platelet DG rel	TAAR1 agonist
N#CCCC#N	nt	-14	nt	nt	5
CC(C)(C)n1nnnc1C(CCc1ccccc1)N1CCC(n2c(=O)[nH]c3ccccc32)CC1 (stereo unspecified)	nt	41	nt	nt	19
CC1(C)C(C(=O)N2CCN(c3ccc(Cl)cc3)CC2)C1(C)C	9	-7	i	-4	-2
O=c1c2ccccc2[nH]c(=S)n1-c1ccc2c(c1)OCCO2	4	13	i	3	0
Oc1ccccc1-[n+]1c(-c2ccccc2)cc(-c2ccccc2)cc1-c1ccccc1	-34	51*	i	2	8
CCOC(=O)c1c(-c2ccc(OC)cc2)oc2ccc(OC(=O)N(C)C)cc12	11	40	+	8	16
CCOc1ccc(NC(=O)c2c(O)[nH]c(=O)[nH]c2=O)cc1	nt	-3	i	56*	0
O=C1NC(=S)N(c2ccc(Cl)cc2)C(=O)/C1=C/N1CCN(C(=O)c2ccco2)CC1	17	5	i	2	38*
O=C(NCCN1CCC2(CC1)C(=O)NCN2c1cccc(F)c1)c1ccc2ccccc2c1	nt	106*	nt	nt	83*
Cc1ccc(C(O)(C(=O)OC(C)C)C(O)c2ccc(F)cc2)cc1 (stereo unspecified)	nt	-32	nt	nt	-1
NC1=Nc2ccccc2Oc2ccccc21	-2	16	i	8	40*
COc1ccc(-n2nnnc2C(CCSC)N2CCC3(CC2)C(=O)NCN3c2ccccc2)cc1 (stereo unspecified)	nt	51*	nt	nt	14
CCN1CCN(S(=O)(=O)c2ccc(Cl)c(C(=O)Nc3ccc(C(=O)N(CC)CC)cc3)c2)CC1	-2	-24	i	?	3
Cc1ccc(N2C(=O)NC(=O)/C(=C\C=C\c3ccco3)C2=O)cc1	18	39	i	5	33
O=P(Nc1ccccc1)(Nc1ccccc1)Oc1cccc(Cl)c1	19	52*	i	1	14
CSCCC(c1nnnn1C1CCCCC1)N1CCC(n2c(=O)[nH]c3ccccc32)CC1 (stereo unspecified)	nt	62*	nt	nt	20
N#Cc1c(Cl)nc(Cl)c2c1CCN(Cc1ccccc1)C2	0	-12	+	-31	-3
C[N+]1(C)C2CC(OC(=O)[C@H](CO)c3ccccc3)CC1C1OC12 (stereo partly specified)	-10	-12	nt	nt	0
COc1cc2c(cc1/C=C/[N+](=O)[O-])OCO2	nt	-17	i	4	0
CN(C)CCNC(=O)c1cccn(Cc2cccc(C(F)(F)F)c2)c1=O	-3	4	+	-1	14
CCOC(=O)C1(CCc2ccccc2)CCN(C(C)CSC)CC1 (stereo unspecified)	3	-28	i	-3	-1
CCOC(=O)[C@]12Cc3cc(Cl)ccc3[C@H]1N(C1CCCCC1)C(=O)c1cc(OC)ccc12	nt	63*	nt	nt	2
NC1CCc2cc(O)c(O)cc2C1 (stereo unspecified)	-4	-28	nt	nt	39*
COc1ccc(CCNCc2ccccc2)cc1	8	-8	i	-5	6
Oc1cc2c(cc1CN1CCN(c3ccccc3F)CC1)OCO2	5	5	i	-5	3
SMILES	VLA-4 inh	TAAR1 antagonist	Rce1 inh	Platelet DG rel	TAAR1 agonist
CC(C)=CCN1CC[C@@]2(C)c3cc(O)ccc3C[C@@H]1C2C (stereo partly specified)	12	-3	nt	nt	0
Cc1cccc(N2C(=O)NC(=O)/C(=C\c3cccn3-c3ccc(Cl)cc3)C2=O)c1	6	37	i	13	56*
COc1ccc(N2CCN(CCCN)CC2)cc1	-6	1	i	63*	8
COC(=O)C1=C(c2ccc(OC(F)(F)F)cc2)C[C@@H]2CC[C@H]1N2C(=O)NCc1ccco1	nt	-8	nt	nt	-2
CC1(CCCc2ccc(N(CCCl)CCCl)cc2)NC(=O)NC1=O (stereo unspecified)	nt	5	nt	nt	0
C[N+](C)(C)CC1CCCC1=O (stereo unspecified)	nt	8	nt	nt	3
COc1ccc(OC)c(CN2CCCC(C(=O)c3sccc3C)C2)c1 (stereo unspecified)	-13	-3	i	-3	0
Cc1ccc(OC(=O)N(C)C[C@H]2OCc3cnnn3CCCC(=O)N([C@@H](C)CO)C[C@@H]2C)cc1	nt	-2	nt	nt	4
CNCC(O)c1cc(OCc2ccccc2)c(OCc2ccccc2)cc1F (stereo unspecified)	36	15	i	-9	45*
Cc1ccc2c(c1)Oc1ccccc1N=C2	nt	-15	nt	nt	-1
c1ccc(CCNCc2cccs2)cc1	-6	-2	i	5	39*
O=c1[nH]c2ccccc2n1C1CCN(C(c2nnnn2C2CCCCC2)C2CC2)CC1 (stereo unspecified)	nt	52*	nt	nt	58*
O=c1[nH]c2ccccc2n1C1CCN(C(c2nnnn2C2CCCC2)C2CC2)CC1 (stereo unspecified)	nt	40	nt	nt	26
C[C@H]1C(=O)O[C@@H]2CCN3CC=C(COC(=O)[C@](C)(O)[C@]1(C)O)[C@H]23	37	-12	nt	nt	1
CCOC(=O)[C@]12Cc3c(cc(OC)c(OC)c3OC)[C@H]1N(C1CCCCC1)C(=O)c1ccccc12	nt	6	nt	nt	-2
Cc1cccc(N2C(=O)NC(=O)/C(=C\C=C\c3ccco3)C2=O)c1	44	22	i	-17	44*
O=[N+]([O-])c1ccc(OP(=O)(O)Oc2ccc([N+](=O)[O-])cc2)cc1	nt	2	nt	nt	1
CC(C)=CCc1c(O)cc2c(c1O)C(=O)CC(c1ccc(O)cc1)O2 (stereo unspecified)	26	19	i	-5	42*
CCCCCN1C(=O)c2cc(OC)ccc2[C@@]2(C(=O)OCC)Cc3cc(OC)ccc3[C@@H]12	nt	-18	nt	nt	1
CCN(CCCl)c1cc(CN(C)C)cc(NC(=O)c2ccc(C(=O)Nc3cc(CN(C)C)cc(N(CC)CCCl)c3)cc2)c1	nt	-3	nt	nt	-1
CCCOc1ccccc1NP(=O)(Oc1ccccc1)Oc1ccccc1	6	21	i	-8	5
CC(N)Cc1ccccc1Sc1ccc(O)cc1 (stereo unspecified)	2	nt	i	76*	nt
COc1cccc(CNCCc2ccc3c(c2)OCO3)c1OC	0	8	i	0	8
O=P(Nc1ccccc1)(Nc1ccccc1)Oc1ccccc1	8	41	nt	-4	15
CCN1C(=O)C(=Cc2ccc(N3CCOCC3)o2)C(=O)N(CC)C1=S	-1	-2	i	3	40*
CCOC(=O)C1(c2ccccc2)CCN(CCC(=O)Nc2cccc(Br)c2)CC1	nt	50*	nt	nt	17
NCCCN1CCN(c2ccccc2)CC1	9	-9	i	0	-1
Cc1cccn2c(=O)c3c(nc12)N1CCc2ccccc2C1C1(C3)C(=O)NC(=O)N(C)C1=O (stereo unspecified)	-10	43	i	-5	22
O=S(=O)(c1ccc(Cl)cc1)N1Cc2ccc(Br)cc2-n2nncc2C1	nt	-3	nt	nt	1
O=c1[nH]c2ccccc2n1C1CCN(C(c2nnnn2Cc2ccccc2)C2CC2)CC1 (stereo unspecified)	nt	63*	nt	nt	17
